# According to ChEMBL document CHEMBL1132342, “Novel hypotensive agents from Verbesina caracasana. 6. Synthesis and pharmacology of caracasandiamide” (1999):
# Legend:
# [1] = test system: Rattus norvegicus; assay: Maximum rate of rise of the left ventricular isovolumetric pressure was measured after iv administration of 2.5 mg/kg in anesthetized rats; ratio given for dP/dt; type: functional, Heart left ventricle
# [2] = test system: Rattus norvegicus; assay: Change in systolic blood pressure after iv administration of 2.5 mg/kg in anesthetized rats; type: functional, Artery
# [3] = test system: Rattus norvegicus; assay: Change in heart rate after iv administration of 2.5 ug/kg in anesthetized rats
# [4] = test system: Rattus norvegicus; assay: Change in diastolic blood pressure after iv administration of 2.5 ug/kg in anesthetized rats
# [5] = test system: Rattus norvegicus; assay: Change in systolic blood pressure after iv administration of 1 mg/kg in anesthetized rats; type: functional, Artery
# [6] = test system: Rattus norvegicus; assay: Change in diastolic blood pressure after iv administration of 1 mg/kg in anesthetized rats; type: functional, Artery
# [7] = test system: Rattus norvegicus; assay: Change in heart rate after iv administration of 1 mg/kg in anesthetized rats; type: functional
# [8] = test system: Rattus norvegicus; assay: Maximum rate of rise of the left ventricular isovolumetric pressure was measured after iv administration of 1 mg/kg in anesthetized rats; type: functional, Heart left ventricle
# [9] = test system: Rattus norvegicus; assay: Change in systolic blood pressure after iv administration of 25 uM/kg in anesthetized rats; type: functional, Artery
# Outline: (§1)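 Doses were 4.12 µM/kg (two agents), guanethidine 25, clonidine 0.108, hexamethonium 12, reserpine 8, papaverine 5 and histamine […]. Peak changes in systolic BP or HR were recorded.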
# [10] = test system: Rattus norvegicus; assay: Change in diastolic blood pressure after iv administration of 25 uM/kg in anesthetized rats; type: functional, Artery
# [11] = test system: Rattus norvegicus; assay: Maximum rate of rise of the left ventricular isovolumetric pressure was measured after iv administration of 25 uM/kg in anesthetized rats; ratio given for dP/dt; type: functional, Heart left ventricle
# [12] = test system: Rattus norvegicus; assay: Change in heart rate after iv administration of 25 uM/kg in anesthetized rats; type: functional
# [13] = test system: Rattus norvegicus; assay: Change in systolic blood pressure after iv administration of 12 uM/kg in anesthetized rats; type: functional, Artery; outline: as §1
# [14] = test system: Rattus norvegicus; assay: Change in diastolic blood pressure after iv administration of 12 uM/kg in anesthetized rats; type: functional, Artery
# [15] = test system: Rattus norvegicus; assay: Change in heart rate after iv administration of 12 uM/kg in anesthetized rats; type: functional
# [16] = test system: Rattus norvegicus; assay: Maximum rate of rise of the left ventricular isovolumetric pressure was measured after iv administration of 12 uM/kg in anesthetized rats; type: functional, Heart left ventricle
# [17] = test system: Rattus norvegicus; assay: Change in diastolic blood pressure after iv administration of 0.625 mg/kg in anesthetized rats; type: functional, Artery
# [18] = test system: Rattus norvegicus; assay: Maximum rate of rise of the left ventricular isovolumetric pressure was measured after iv administration of 0.625 mg/kg in anesthetized rats; type: functional, Heart left ventricle
# [19] = test system: Rattus norvegicus; assay: Change in heart rate after iv administration of 0.625 ug/kg in anesthetized rats
# [20] = test system: Rattus norvegicus; assay: Change in systolic blood pressure after iv administration of 0.625 ug/kg in anesthetized rats
# [21] = test system: Rattus norvegicus; assay: Change in systolic blood pressure after iv administration of 5 uM/kg in anesthetized rats; type: functional, Artery
# [22] = test system: Rattus norvegicus; assay: Change in diastolic blood pressure after iv administration of 5 uM/kg in anesthetized rats; type: functional, Artery
# [23] = test system: Rattus norvegicus; assay: Change in heart rate after iv administration of 5 uM/kg in anesthetized rats; type: functional; outline: as §1
# [24] = test system: Rattus norvegicus; assay: Maximum rate of rise of the left ventricular isovolumetric pressure was measured after iv administration of 5 uM/kg in anesthetized rats; ratio given for dP/dt; type: functional, Heart left ventricle
# [25] = test system: Rattus norvegicus; assay: Change in diastolic blood pressure after iv administration of 8 uM/kg in anesthetized rats; type: functional, Artery
# [26] = test system: Rattus norvegicus; assay: Change in heart rate after iv administration of 8 uM/kg in anesthetized rats; type: functional; outline: as §1
# [27] = test system: Rattus norvegicus; assay: Maximum rate of rise of the left ventricular isovolumetric pressure was measured after iv administration of 8 uM/kg in anesthetized rats; ratio given for dP/dt; type: functional, Heart left ventricle
# [28] = test system: Rattus norvegicus; assay: Change in systolic blood pressure after iv administration of 8 uM/kg in anesthetized rats; type: functional, Artery
smiles,measurement,setting,value
CC(=O)OCC[N+](C)(C)C [ACETYLCHOLINE],dP/dt,[1],-4451 mmHg s-1
same,BP,[2],-25 mmHg
same,Heart rate,[3],-27 beats min-1
same,BP,[4],-31 mmHg
CNC[C@H](O)c1ccc(O)c(O)c1 [EPINEPHRINE],BP,[5],25 mmHg
same,BP,[6],16 mmHg
same,Heart rate,[7],41 beats min-1
same,dP/dt,[8],8416 mmHg s-1
N=C(N)NCCN1CCCCCCC1 [GUANETHIDINE],BP,[9],-29 mmHg
same,BP,[10],-22 mmHg
same,dP/dt,[11],-1090 mmHg s-1
same,Heart rate,[12],-24 beats min-1
C[N+](C)(C)CCCCCC[N+](C)(C)C.[Cl-].[Cl-] [HEXAMETHONIUM CHLORIDE],BP,[13],-48 mmHg
same,BP,[14],-40 mmHg
same,Heart rate,[15],-46 beats min-1
same,dP/dt,[16],-4421 mmHg s-1
CC(C)NCC(O)c1ccc(O)c(O)c1 (configuration not stated) [ISOPROTERENOL],BP,[17],-31 mmHg
same,dP/dt,[18],9844 mmHg s-1
same,Heart rate,[19],46 beats min-1
same,BP,[20],-20 mmHg
NC[C@H](O)c1ccc(O)c(O)c1 [NOREPINEPHRINE],BP,[5],43 mmHg
same,BP,[6],25 mmHg
same,Heart rate,[7],28 beats min-1
same,dP/dt,[8],5564 mmHg s-1
COc1ccc(Cc2nccc3cc(OC)c(OC)cc23)cc1OC [PAPAVERINE],BP,[21],-20 mmHg
same,BP,[22],-15 mmHg
same,Heart rate,[23],-18 beats min-1
same,dP/dt,[24],-1204 mmHg s-1
COC(=O)[C@H]1[C@H]2C[C@@H]3c4[nH]c5cc(OC)ccc5c4CCN3C[C@H]2C[C@@H](OC(=O)c2cc(OC)c(OC)c(OC)c2)[C@@H]1OC [RESERPINE],BP,[25],-29 mmHg
same,Heart rate,[26],-51 beats min-1
same,dP/dt,[27],-1438 mmHg s-1
same,BP,[28],-35 mmHg
